Tests used:
[1] = tested on: primary human skeletal muscle cells (proliferating, differentiating, differentiated); experiment: MTS cell viability assay; assay type: cell-based; details: 48 h
[2] = tested on: primary human skeletal myotubes; experiment: Morphological imaging and cell counting of myotubes; assay type: cell-based; details: 5 µM
[3] = tested on: citrate synthase activity in primary human myotubes; experiment: Citrate synthase activity in myotubes; assay type: cell-based; details: simvastatin-treated myotubes
primary human myotubes = experiment: Mitochondrial superoxide production, MitoSOX Red flow cytometry; assay type: cell-based; details: 5 µM, 48 h
[4] = tested on: primary human skeletal myotubes; experiment: Intracellular ROS generation, DCF-DA staining; assay type: cell-based; details: simvastatin treated myotubes
[5] = tested on: primary human skeletal myotubes; experiment: TUNEL assessment of apoptotic myonuclei; assay type: cell-based; details: 5 µM, 48 h
Method in brief: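 Coverslip-grown myotubes exposed 48 h to test compound or 0.1% DMSO vehicle; fixed in 4% paraformaldehyde/PBS (pH 7.4) 20 min RT, permeabilized with 0.1% Triton X-100 in 0.1% sodium citrate 10 min at 4°C. TdT/fluorescein-dUTP labelling 60 min at 37°C, humidified, dark; DAPI counterstain. DNase I positive and label-only negative controls. Positive myonuclei counted over multiple sections as % of DAPI nuclei.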

Bax = experiment: Western immunoblot of Bax; assay type: cell-based, human; details: 5 µM, 48 h
Bcl-2 = experiment: Western immunoblot of Bcl-2; assay type: cell-based, human; details: 5 µM, 48 h
isolated myofibers = details: 50 µM simvastatin; ref Sirvent et al. 29; cited from earlier work
mitochondrial PTP = details: ref Velho et al. 37; cited from earlier work

SMILES	Effect of mevalonate on simvastatin-induced decrease in cell viability ([1]; differentiating cells, 1 µM simvastatin + 50 µM mevalonate)	Effect of mevalonate on simvastatin-induced decrease in cell viability ([1]; proliferating cells, 5 µM simvastatin + 50 µM mevalonate)	IC50 ([1]; Homo sapiens, read-out: IC50 for viability, proliferating cells, 48 h, MTS) [µM]	Changes in the morphology of myotubes ([2]; 24 h)	Changes in the morphology of myotubes ([2]; 48 h)	Fewer myotubes compared with DMSO-treated controls ([2]; 48 h) [%]	Myotube cell number ([2]; 48 h)	Citrate synthase activity [3] [µmol/g/min]	Increase in O2•− generation compared to DMSO control (primary human myotubes)	MitoSOX Red mean fluorescence intensity (primary human myotubes; representative histogram) [counts]	DCF-DA staining compared with control [4]	TUNEL-positive nuclei compared with control [5]	Bax protein levels higher than control (Bax) [%]	Bcl-2 protein levels greater than DMSO control (Bcl-2) [%]	Maximal ADP-stimulated respiration supported by complex I substrates (glutamate + malate) (isolated myofibers)	In vivo and in vitro calcium-dependent mitochondrial PTP opening (mitochondrial PTP)
CC(O)(CCO)CC(=O)O (stereo not shown) [mevalonate]	prevented	prevented														
CCC(C)(C)C(=O)O[C@H]1C[C@@H](C)C=C2C=C[C@H](C)[C@H](CC[C@@H]3C[C@@H](O)CC(=O)O3)[C@H]21 [simvastatin]			5	not visible	less dense and atrophied	22.3	0.87 × 10^6 cells/ml	9.89 ± 1.04	approximately 44%	46.1	increased staining	More TUNEL-positive nuclei	53	100	significantly impaired	increased

Source: PMC3313473 (Free radical biology & medicine, 2011)
